Screening results as filed in PubChem BioAssay.
Most compounds without a hit are left out; they make up all but 1.8% or so of the library.
MT1-MMP act inh: blockers of MT1-MMP proenzyme processing, primary screen, HT1080 RFP-PRO-GFP cells, GFP/RFP fluorescence; Matrix metalloproteinase-14 (Homo sapiens), P50281; 360,000 tested, 0.061% active; GFP/RFP ratio change, % at 20 µM; GFP/RFP ratio fluorescence, overnight; percent of plate control window, DMSO zero;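 active = GFP/RFP ratio change of at least 30% with cell ATP level not reduced by more than half and red fluorescence within 50% of control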
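Assay system: HT1080 RFP-PRO-GFP cells. Benchmarks: DMSO vehicle wells and RFP-L50D-GFP reporter cell wells. Times: overnight cell settling, then overnight compound exposure, 37 °C, 5% CO2. Compound: 20 µM single dose, 1% DMSO. Read-out basis: GFP/RFP fluorescence ratio.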
SKN-1 block: suppressors of acrylamide-induced Pgst-4::GFP reporter in worms, primary screen, SKN-1 inhibitor project, whole organism, uHTS, GFP/RFP fluorescence ratio, strain VP596; 360,000 tested, 0.49% active; inhibition, % at 21.8 µM; C. elegans VP596 Pgst-4::GFP/RFP ratio, 24 h;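 active = interference check ratio from 0.5 to 1.5 plus GFP to RFP signal ratio inhibition reaching or exceeding a fixed threshold, cut at about 30% in these data, passing the limit was not always enough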
E coli Lon inh: inhibitors of E. coli Lon protease, primary screen, biochemical, fluorescence polarization. P0A9M0. purified E. coli Lon protease. AID 602123, 2011. inhibition, % at 7.94 µM. 360,000 tested, 0.42% active; in the data active = inhibition above about 13%, passing the limit was not always enough
hiPSC survival: enhancers of single-cell hiPSC survival, primary screen, ATPlite luminescence; survival enhancement, % at 20 µM; 360,000 tested, 0.044% active; 100% = ROCK inhibitor wells, 0% = DMSO; in the data active = survival enhancement above about 18%;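 note: cells exposed to compounds for 16 hours before the ATP read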
Tb MetRS inh: T. brucei MetRS inhibitors, primary screen, biochemical, luminescence; 360,000 tested, 0.4% active; inhibition, % at 11.9 µM; purified T. brucei MetRS, ATP depletion, Kinase-Glo luminescence; methionyl-tRNA synthetase (Trypanosoma brucei brucei);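 active = inhibition above a per-plate cutoff of the control wells' mean inhibition plus 3 SD, cut at about 5.5% in these data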
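Material – parasite MetRS enzyme · Medium – HEPES-MgCl2-KCl buffer plus DTT, spermine, BSA, pyrophosphatase · Reagent – ATP, methionine and E. coli bulk tRNA substrates · Times – 15 min enzyme-compound preincubation, 2 h reaction, 10 min detection, 25 °C · Measured by – luminescence of leftover ATP · Evaluation – percent inhibition relative to median high and low control wells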
PREPL inh: PREPL enzyme inhibitors, primary screen, biochemical, fluorescence polarization | recombinant PREPL, fluorescence polarization activity-based probe | inhibition, % at 5.96 µM | 320,000 tested, 0.68% active; in the data active = inhibition above about 43%
Target sequence (Q4J6C6 whole entry, looked up): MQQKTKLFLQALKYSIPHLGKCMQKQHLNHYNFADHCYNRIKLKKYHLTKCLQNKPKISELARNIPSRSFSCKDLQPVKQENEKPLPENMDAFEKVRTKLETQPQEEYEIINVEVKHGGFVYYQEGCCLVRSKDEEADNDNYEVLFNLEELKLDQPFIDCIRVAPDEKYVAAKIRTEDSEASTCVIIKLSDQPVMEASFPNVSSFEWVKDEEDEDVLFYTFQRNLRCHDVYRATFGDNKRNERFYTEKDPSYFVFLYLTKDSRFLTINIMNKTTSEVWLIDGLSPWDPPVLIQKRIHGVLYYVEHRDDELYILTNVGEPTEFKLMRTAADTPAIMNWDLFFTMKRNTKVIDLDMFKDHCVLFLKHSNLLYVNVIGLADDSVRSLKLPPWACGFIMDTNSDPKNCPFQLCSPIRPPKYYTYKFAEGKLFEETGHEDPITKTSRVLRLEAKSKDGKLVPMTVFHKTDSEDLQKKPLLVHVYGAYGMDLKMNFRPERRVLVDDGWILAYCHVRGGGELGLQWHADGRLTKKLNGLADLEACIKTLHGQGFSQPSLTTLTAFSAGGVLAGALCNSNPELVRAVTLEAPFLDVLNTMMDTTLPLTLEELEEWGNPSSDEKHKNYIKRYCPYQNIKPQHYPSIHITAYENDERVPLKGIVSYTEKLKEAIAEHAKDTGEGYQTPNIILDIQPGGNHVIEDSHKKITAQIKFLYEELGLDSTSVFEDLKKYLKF
Tb MetRS conf: T. brucei MetRS inhibitors, confirmation, biochemical, luminescence; shares compounds with Tb MetRS inh; T. brucei MetRS enzyme, luminescence (ATP depletion); inhibition, % at 11.9 µM; 1,400 tested, 93% active; in the data active = inhibition above about 7%
Jurkat tox: Jurkat T cell cytotoxicity, cytotoxicity control for T. brucei MetRS inhibitor project, luminescence, high throughput; inhibition, % at 8.3 µM; AID 624413, 2012; Jurkat cells viability, ATP luminescence; shares compounds with Tb MetRS inh; 1,400 tested, 12% active; in the data active = inhibition above about 15%
Tb MetRS inh FP: T. brucei MetRS inhibitors, orthogonal assay for T. brucei MetRS inhibitor project, biochemical, fluorescence polarization; inhibition, % at 11.9 µM; shares compounds with Tb MetRS inh; 1,400 tested, 44% active; purified T. brucei MetRS; in the data active = inhibition above about 17%
Numbers stand for hits; - = inactive; . = no result shown.

SMILES	MT1-MMP act inh	SKN-1 block	E coli Lon inh	hiPSC survival	Tb MetRS inh	PREPL inh	Tb MetRS conf	Jurkat tox	Tb MetRS inh FP
COc1ccc(OC)c(C2C(C#N)=C(N)Oc3cc(C)[nH]c(=O)c32)c1 (centres undefined)	-	-	-	-	13	-	-	-	-
Cn1c(SCC(=O)NCc2ccc(F)cc2)nc2ccccc21	-	-	-	-	-	-	.	.	.
CN1CCN(c2ccc(CNC(=O)C3(C)Cc4c(-c5ccc6c(c5)OCO6)ccnc4O3)cc2)CC1 (centres undefined)	-	-	-	-	-	.	.	.	.
C#CCn1c(CCNC(=O)c2ccco2)nc2ccccc21	-	-	-	-	-	-	.	.	.
O=C(CSc1nc2ccccc2[nH]1)NCCc1ccc(Cl)cc1	-	-	-	-	32	-	37	-	17
O=C(COC(=O)Cn1cnc2ccccc21)Nc1cccc(S(=O)(=O)N2CCOCC2)c1	-	-	-	-	35.1	-	56.8	-	31.5
CCOC(=O)C(=O)N(C)c1c(CC)nc2c(OCc3cc(Cl)cc(Cl)c3)cccn12	-	-	-	-	-	.	.	.	.
Cc1ccc(-c2cnc(C(O)c3cc(F)cc(Cl)c3)[nH]2)cc1 (centres undefined)	-	-	-	-	10	.	39	-	-
CC(C)C[C@@H](CNCC(=O)[C@H](Cc1c[nH]c2ccccc12)NC(=O)c1[nH]cnc1C(=O)N[C@@H](C)CN)NC(=O)c1nc[nH]c1C(=O)N[C@@H](C)C(=O)O	-	-	-	-	22.8	.	36.7	-	-
COc1cccc(CNC(=O)CSc2nnc3c(n2)[nH]c2ccccc23)c1	-	-	-	-	20	-	64	-	35
Cc1cc(C)nc(NS(=O)(=O)c2ccc(NC(=O)C3COc4ccccc4O3)cc2)n1 (centres undefined)	-	-	-	-	-	-	.	.	.
CC(=O)Nc1ccc(N2N=C(C)C(N=Nc3ccccc3)C2=O)cc1 (centres undefined)	-	-	-	-	-	-	.	.	.
CCOC(=O)c1ccccc1NC(=O)N1CCn2c(C)ccc2C1CC (centres undefined)	-	-	-	-	-	-	.	.	.
O=C(Cc1ccc(Cl)cc1)Nc1ccc(S(=O)(=O)Nc2ncccn2)cc1	-	-	-	-	-	-	.	.	.
COc1ccc(CNC(=O)CSc2nc3ccc(C)cc3[nH]2)cc1OC	-	-	-	-	8.9	-	20.9	-	-
CO/N=C(\c1nonc1N)N1CCN(c2ccc(Cl)cc2[N+](=O)[O-])CC1	-	-	-	-	16	-	24	-	21
Cc1[nH]c2ccccc2c1SCCN	-	-	-	-	-	-	.	.	.
Clc1cccc(N/N=C(\Cc2nc3ccccc3[nH]2)c2ccccc2)c1	-	-	-	-	58.9	-	89.6	-	98.0
CCOC(=O)c1nnn(CC(=O)NC(=O)Nc2ccccc2)c1C(=O)OCC	-	-	-	-	7.3	-	19.9	-	-
CCC1CCCN1Cn1cnc2c([nH]c3ccc(Cl)cc32)c1=O (centres undefined)	-	-	-	-	5.8	-	18	-	-
CN1CCN(C(=O)CCCOc2ccc(Cl)cc2Cl)CC1	-	-	-	-	-	-	.	.	.
O=C(CCCSc1nc2ccccc2[nH]1)NCc1ccc(Cl)cc1	-	-	-	-	43	-	68	-	30
COc1ccc(S(=O)(=O)N(C)C)cc1NC(C)C(=O)Nc1cccc(C#N)c1 (centres undefined)	-	-	-	-	-	-	.	.	.
Cc1ccc2nc(SCC(=O)NCc3ccc(F)cc3)[nH]c2c1	-	-	-	-	18.1	-	22.0	-	-
O=C(Nn1c(-c2ccc(Br)cc2)nc2ccccc2c1=O)c1ccc([N+](=O)[O-])cc1	-	-	-	-	8.7	-	18	-	-
SMILES	MT1-MMP act inh	SKN-1 block	E coli Lon inh	hiPSC survival	Tb MetRS inh	PREPL inh	Tb MetRS conf	Jurkat tox	Tb MetRS inh FP
O=C(CSc1nnc(NC(=O)c2c(F)cccc2F)s1)NCc1ccccc1	-	-	-	-	-	-	.	.	.
FC(F)Oc1ccc(-c2csc(=Nc3cccnc3)n2CC2CCCO2)cc1 (centres undefined)	-	-	-	-	-	-	.	.	.
C[C@H]1COc2cccc(N3CCC[C@@H]3CO)c2S(=O)(=O)N1	-	-	-	-	-	.	.	.	.
CNc1oc(-c2ccc(C)cc2)nc1P(=O)(c1ccccc1)c1ccccc1	-	-	-	-	-	-	.	.	.
CCCCNC(=O)C1C(c2ccc(OC)cc2)=Nc2ccccc2N1C(=O)c1ccncc1 (centres undefined)	-	-	.	.	-	.	.	.	.
FC(F)c1nc2ccccc2[nH]1	-	-	-	-	-	-	.	.	.
COCCN1CC(=O)N2C(c3cccc(OC)c3)c3[nH]c4ccccc4c3C[C@H]2C1=O (some centres undefined)	-	-	-	-	11	-	24	-	-
CCOP(=O)(OCC)C(C)(C)NC(=O)c1cc([N+](=O)[O-])cc([N+](=O)[O-])c1	-	-	-	-	-	-	.	.	.
O=C(CSc1nnc2c(n1)[nH]c1ccccc12)NCc1ccco1	-	-	-	-	8.3	-	14	-	-
O=C(CCS(=O)(=O)Cc1ccccc1)N1CCc2ccccc2C1	-	-	-	-	-	-	.	.	.
COc1ccc(NC(=O)N(C)C[C@@H]2Oc3ncc(Br)cc3C(=O)N([C@@H](C)CO)C[C@@H]2C)cc1	-	-	-	-	-	.	.	.	.
Cc1ccc(-c2cnc(C(O)c3ccc(Cl)c(Cl)c3)[nH]2)cc1 (centres undefined)	-	-	-	-	9.4	.	37	-	-
COCCCN1CC(=O)N2C(c3cccc(OC)c3)c3[nH]c4ccccc4c3C[C@H]2C1=O (some centres undefined)	-	-	-	-	12	-	24	-	-
O=C(NCc1ccccc1)C1Cc2c(-c3ccc(Cl)cc3)ccnc2O1 (centres undefined)	-	-	-	-	-	.	.	.	.
COc1ccc(N(CC(=O)Nc2ccc(Cl)cc2)S(=O)(=O)c2c(C)n[nH]c2C)cc1	-	-	-	-	8.7	-	17.9	-	-
O=C(NCc1cc(Br)cc(Br)c1OC(=O)c1ccccc1[N+](=O)[O-])c1ccccc1	-	-	-	-	23.2	-	27.5	-	19.6
